Compounds with a hit are over-represented: about 2.1% of the library has one in this group of screens.
MIN6 prolif: inducers of MIN6 beta-cell proliferation, primary screen, ATP luminescence, uHTS. MIN6 cells proliferation, ATPlite luminescence, 48 h; cells starved in 0.2% serum; 100% = growth in 10% serum. AID 2380, 2010. actives 0.29% (n = 330,000). proliferation, % at 10 µM;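 active = compounds whose signal lies at least 3.5 SD above the mean of all wells on their plate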;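 also: 0% = DMSO-treated cells in low-serum medium and 100% = 10% serum control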
CRFR2-BP antag: antagonists of CRF-BP/CRF-R2 complex, primary screen, cell-based, HEK293, calcium dye fluorescence, uHTS; inhibition, % at 11.8 µM; CRF-induced calcium fluorescence; actives 0.59% (n = 350,000); AID 588475, 2011;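 active = inhibition of the ligand-induced calcium signal above about 50% at the single tested concentration, limit read from the data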
UCH37 DUB inh: inhibitors of human UCH37 deubiquitinase, primary screen, biochemical, Ub-AMC cleavage, fluorescence | Ubiquitin carboxyl-terminal hydrolase isozyme L5 (Homo sapiens), Q9Y5K5 | actives 0.33% (n = 330,000) | inhibition, % (concentration not given with the values) | purified proteasome/UCH37;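 active = mean inhibition over replicate wells above about 20%, limit read from the data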;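 also: 0% = compound-free wells with enzyme and 100% = wells lacking proteasome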
Target sequence (Q9Y5K5 whole entry, looked up): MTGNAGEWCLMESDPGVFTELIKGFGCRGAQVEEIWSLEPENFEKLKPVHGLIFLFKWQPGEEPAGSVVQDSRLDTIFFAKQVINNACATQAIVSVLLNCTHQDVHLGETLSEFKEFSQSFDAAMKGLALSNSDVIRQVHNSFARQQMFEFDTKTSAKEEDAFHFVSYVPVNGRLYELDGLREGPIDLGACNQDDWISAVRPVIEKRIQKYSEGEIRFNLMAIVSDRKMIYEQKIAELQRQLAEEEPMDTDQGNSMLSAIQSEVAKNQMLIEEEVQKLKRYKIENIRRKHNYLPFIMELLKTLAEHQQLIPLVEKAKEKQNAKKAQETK
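Material: human UCH37 enzyme supplied as purified proteasome complex / Amount: 0.15 nM proteasome as dispensed / Buffer or medium: pH 7.4 Tris-HCl (50 mM) with ovalbumin, ATP-MgCl2, DTT / Times: preincubation 30 min, reaction 25 min, room temperature / Technique: AMC fluorescence from Ub-AMC cleavage, excitation 355 nm, emission 460 nm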
CRFBP-R2 agonist: agonists of CRF-BP/CRF-R2 complex, primary screen, cell-based, HEK293, calcium dye fluorescence, uHTS; calcium dye fluorescence (FLIPR); percent of saturating CRF peptide response; activation, % at 13.2 µM; actives 0.46% (n = 350,000); AID 588473, 2011;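 active = activation of at least 50%, plus an integration ratio under a set limit after plate pattern correction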;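 also: plate controls were neutral control wells without compound for no effect and CRF at EC100 for full effect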
H9c2 protect: cardioprotection against H2O2-induced cell death, primary screen, uHTS, H9c2 cells, ATPLite luminescence; protection from H2O2 cell death, % at 20 µM; H9c2 cardiomyocytes, H2O2 injury protection, 2 h; actives 0.63% (n = 360,000);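 active = compounds giving at least 50% protection of heart cells from peroxide-induced death in the single-dose screen, raw or plate-pattern-corrected value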;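 also: 0% = DMSO wells with peroxide and 100% = DMSO wells without peroxide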
hiPSC survival: enhancers of single-cell hiPSC survival, primary screen, ATPlite luminescence | 100% = ROCK inhibitor wells, 0% = DMSO | survival enhancement, % at 20 µM | actives 0.044% (n = 360,000); in the data active = survival enhancement above about 18%;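 also: cells exposed to compounds for 16 hours before the ATP read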
Starred values were filed as active, the others as inactive.

For COc1ccc(CNC(=S)Nc2cccc(C)c2C)cc1 the results were MIN6 prolif -3, CRFR2-BP antag 52*, UCH37 DUB inh -1, CRFBP-R2 agonist -1, H9c2 protect -9 and hiPSC survival -6.
`COc1cc(-c2nn3c(C4CCCCC4)nnc3s2)cc(OC)c1OC` gave MIN6 prolif 3, CRFR2-BP antag -16, UCH37 DUB inh 3, CRFBP-R2 agonist 0, H9c2 protect 20 and hiPSC survival 0.
Screening O=C(NN=Cc1ccc(OC(=O)c2ccccc2Cl)cc1)c1cc(O)cc(O)c1 returned UCH37 DUB inh 22*.
`Cc1cc(C)c(C=NNC(=O)c2nnn(-c3nonc3N)c2COc2ccc(F)cc2)c(C)c1` gave UCH37 DUB inh 4.
Screening O=C1Nc2ccccc2C(=O)C1(Cl)Cc1ccccc1 (stereo unspecified) returned MIN6 prolif -4, CRFR2-BP antag 14, UCH37 DUB inh -19, CRFBP-R2 agonist 0, H9c2 protect 52* and hiPSC survival -1.
For COc1ccc(C2CC(c3cccs3)=NN2C(=S)Nc2ccccc2)cc1OC (stereo unspecified) the results were MIN6 prolif 0, CRFR2-BP antag 30, UCH37 DUB inh 3, CRFBP-R2 agonist 2, H9c2 protect 5 and hiPSC survival -2.
`COc1ccc2nc(C)[nH]c(=O)c2c1` gave MIN6 prolif -4, CRFR2-BP antag 8, UCH37 DUB inh -7, CRFBP-R2 agonist 1, H9c2 protect -4 and hiPSC survival 0.
For CCOc1ccc(/C=C2\SC(=S)N(CCC(=O)Nc3ccccc3C(=O)O)C2=O)cc1 the results were MIN6 prolif -4, CRFR2-BP antag 55*, UCH37 DUB inh 8, CRFBP-R2 agonist -3, H9c2 protect -9 and hiPSC survival 0.
For O=C(Cc1ccc(-n2cccc2)cc1)N1CCN(c2ccccc2F)CC1 the results were MIN6 prolif -3, CRFR2-BP antag 53*, UCH37 DUB inh -2, CRFBP-R2 agonist -4, H9c2 protect -11 and hiPSC survival 0.
For CCOC(=O)c1c(N)sc(C(=O)N2CCCCC2)c1C the results were MIN6 prolif 2, CRFR2-BP antag 61*, UCH37 DUB inh -1, CRFBP-R2 agonist 0, H9c2 protect -2 and hiPSC survival 0.
`c1cnc2ncc3sccc3c2c1` gave MIN6 prolif -2, CRFR2-BP antag 15, UCH37 DUB inh 28*, CRFBP-R2 agonist 0, H9c2 protect 3 and hiPSC survival -1.
Cc1nc2ccccc2c(=O)[nH]1 was read as MIN6 prolif 0, CRFR2-BP antag 5, UCH37 DUB inh 4, CRFBP-R2 agonist 0, H9c2 protect 69* and hiPSC survival -3.
CCOC(=O)c1cnc(Nc2nc3ccccc3o2)nc1CSc1nnc(C)s1 was read as MIN6 prolif -2, CRFR2-BP antag 6, UCH37 DUB inh 5, CRFBP-R2 agonist 0, H9c2 protect 60* and hiPSC survival 1.
For COc1cccc(-c2nc(N3CCN(C)CC3)c3ccccc3n2)c1O the results were MIN6 prolif -6, CRFR2-BP antag 4, UCH37 DUB inh 8, CRFBP-R2 agonist -3, H9c2 protect 51* and hiPSC survival 1.
CC(C)(C)OC(=O)NCc1ccc(NC(=O)c2nc[nH]c2C(=O)NCCCCNC(=O)c2[nH]cnc2C(=O)Nc2ccc(CNC(=O)OC(C)(C)C)cc2)cc1 was read as MIN6 prolif -6, CRFR2-BP antag 16, CRFBP-R2 agonist 6, H9c2 protect 67* and hiPSC survival -3.
`O=C(O)c1cc(-c2ccc(C=NN3C(=O)C4C5C=CC(C6CC56)C4C3=O)o2)ccc1Cl` (stereo unspecified) gave UCH37 DUB inh 8.
`Cc1ccc(S(=O)(=O)NN=Cc2ccccc2O)cc1[N+](=O)[O-]` gave UCH37 DUB inh 4.
Screening ON=Cc1ccc(OCc2ccccc2)c(Cl)c1 returned UCH37 DUB inh 6.
